In ChEMBL document CHEMBL1122501, “Potential antiatherosclerotic agents. 2. (Aralkylamino)- and (alkylamino) benzoic acid analogues of cetaben” (1983):

Legend:
[1] = biological target: T1, Sterol O-acyltransferase 1 (Rattus norvegicus) (UniProt O70536); assay: In vitro inhibitory activity against acyl coenzyme A:cholesterol acyltransferase (ACAT); set-up: concentration or dose not given beside the values; conditions: concentration not given here
T1 sequence (whole entry): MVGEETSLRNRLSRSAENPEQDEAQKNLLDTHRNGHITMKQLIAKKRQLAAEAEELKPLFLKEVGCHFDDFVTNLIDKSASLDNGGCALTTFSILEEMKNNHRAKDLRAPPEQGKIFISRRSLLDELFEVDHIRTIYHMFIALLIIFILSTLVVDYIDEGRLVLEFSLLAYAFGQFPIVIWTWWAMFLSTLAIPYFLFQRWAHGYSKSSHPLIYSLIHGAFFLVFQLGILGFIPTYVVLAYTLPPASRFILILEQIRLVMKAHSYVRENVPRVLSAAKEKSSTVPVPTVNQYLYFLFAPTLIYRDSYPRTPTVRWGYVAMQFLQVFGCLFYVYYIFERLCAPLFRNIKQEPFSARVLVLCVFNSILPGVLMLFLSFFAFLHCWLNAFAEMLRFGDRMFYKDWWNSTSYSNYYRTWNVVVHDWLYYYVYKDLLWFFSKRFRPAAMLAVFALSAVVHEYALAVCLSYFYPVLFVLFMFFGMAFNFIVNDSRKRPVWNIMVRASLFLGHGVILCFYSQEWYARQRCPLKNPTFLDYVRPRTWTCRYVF
In short: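 ACAT enzyme from rat adrenal homogenate in 0.2 M KH2PO4 buffer pH 7.4, 1000g 15 min 5 °C supernatant (microsomal fraction). Supernatant + BSA (50 mg/mL) + compound at final 5.2 μg/mL + buffer preincubated 10 min 37 °C; [14C]oleoyl-CoA (0.4 μCi) added, 30 min 37 °C. Lipids extracted, TLC; cholesteryl ester zone counted. Mean % inhibition vs no-compound control; Student's t test.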

Rattus norvegicus [2] = assay: In vivo triglyceride lowering activity, dosed at 0.03 % of the diet; type: functional
In short: (§1)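 Male CFE or CD-1 Sprague-Dawley rats, 140-150 g; 8 per control group, 4 per test group. Compound mixed into ground chow (w/w) via MeOH-CHCl3 (1:3) solution, solvent evaporated; controls got solvent-treated chow. Fed ad libitum 5 days, food intake monitored, killed fed and bled. Serum sterols and triglycerides by adapted autoanalyzer methods; mean percent of control, Student's t test.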

Rattus norvegicus [3] = assay: In vivo sterol lowering activity dosed at 0.10 % of the diet; type: functional; in short: as §1
Rattus norvegicus [4] = assay: In vivo Triglyceride lowering activity at dose as 0.01 % of the diet; type: functional; in short: as §1
Rattus norvegicus [5] = assay: In vivo triglyceride lowering activity dosed at 0.10 % of the diet; type: functional; in short: as §1
Rattus norvegicus [6] = assay: In vivo Sterol lowering activity at dose as 0.01 % of the diet; type: functional; in short: as §1
Rattus norvegicus [7] = assay: In vivo Sterol lowering activity at dose as 0.03 % of the diet; type: functional; in short: as §1
Rattus norvegicus [8] = assay: In vivo Sterol lowering activity at dose as 0.10 % of the diet.; type: functional; in short: as §1
Rattus norvegicus [9] = assay: In vivo triglyceride lowering activity, dosed at 0.01 % of the diet.; type: functional; in short: as §1
Rattus norvegicus [10] = assay: In vivo Triglyceride lowering activity at dose as 0.025 % of the diet; type: functional; in short: as §1
Rattus norvegicus [11] = assay: In vivo Sterol lowering activity at dose as 0.025 % of the diet; type: functional; in short: as §1
Rattus norvegicus [12] = assay: In vivo Sterol lowering activity at dose as 0.05 % of the diet; type: functional; in short: as §1
Rattus norvegicus [13] = assay: In vivo triglyceride lowering activity dosed at 0.05 % of the diet; type: functional; in short: as §1
Rattus norvegicus [14] = assay: In vivo Triglyceride lowering activity at dose as 0.03 % of the diet.; type: functional; in short: as §1
Rattus norvegicus [15] = assay: In vivo Sterol lowering activity at dose as 0.03 % of the diet.; type: functional; in short: as §1
Rattus norvegicus [16] = assay: In vivo triglyceride lowering activity, dosed at 0.10 % of the diet.; type: functional; in short: as §1

| SMILES | inhibition [1] | serum triglycerides, percent of control (Rattus norvegicus [2]) | serum sterol, percent of control (Rattus norvegicus [3]) | Diet (Rattus norvegicus [4]) | serum triglycerides, percent of control (Rattus norvegicus [5]) | Diet (Rattus norvegicus [6]) | Diet (Rattus norvegicus [7]) | serum sterol, percent of control (Rattus norvegicus [8]) | Diet (Rattus norvegicus [9]) | Diet (Rattus norvegicus [10]) | Diet (Rattus norvegicus [11]) | Diet (Rattus norvegicus [12]) | Diet (Rattus norvegicus [13]) | Diet (Rattus norvegicus [14]) | serum sterol level, percent of control (Rattus norvegicus [15]) | Diet (Rattus norvegicus [16]) |
| --- | --- | --- | --- | --- | --- | --- | --- | --- | --- | --- | --- | --- | --- | --- | --- | --- |
| CCCCCCCCCCCCCCCCCCNc1ccc(C(=O)[O-])cc1.[Na+] |  | <76% | 79% | 90% | <52% | <84% | 86% |  |  |  |  |  |  |  |  |  |
| O=C(O)c1ccc(NCCCc2ccccc2)cc1 | 18% |  | 81% |  | 68% |  |  |  |  | 64% | 81% | 75% | 51% |  |  |  |
| O=C(O)c1ccc(NCCCc2ccccc2F)cc1 | 58% | 55% |  | 58% | 52% | 87% |  | 81% |  |  |  |  |  |  | 85% |  |
| CCCCCCCCCC/C=C/CCCNc1ccc(C(=O)[O-])cc1.[Na+] |  | 117% | <82% | 112% | <63% | 86% | 93% |  |  |  |  |  |  |  |  |  |
| CCCCCCCCCCCCNc1ccc(C(=O)[O-])cc1.[Na+] |  | <56% | 88% | <72% | <34% | 89% | 92% |  |  |  |  |  |  |  |  |  |
| O=C(CCCCC(=O)c1ccc(Cl)cc1)Nc1ccc(C(=O)O)cc1 | 40% |  |  |  | 56% | 82% |  | 97% | 94% |  |  |  |  | 70% | 94% |  |
| O=C(O)c1ccc(NC/C=C/c2ccccc2)cc1 | 0% | 43% |  |  | 44% | 86% | 70% | 96% | 85% |  |  |  |  |  |  |  |
| CCCCCCCCCCCCCNc1ccc(C(=O)[O-])cc1.[Na+] |  | 70% | <76% | <60% | <62% | 110% | 90% |  |  |  |  |  |  |  |  |  |
| CCCCCCCCCCCCCCCCNc1ccc(C(=O)O)cc1 [CETABEN] |  | <45% | <54% | <71% | <31% | <72% | <71% |  |  |  |  |  |  |  |  |  |
| CCCCCCCCCCCCCCCCNc1ccc(C(=O)[O-])cc1.[Na+] [CETABEN SODIUM] |  | <60% | <60% | <75% | <41% | 90% | <76% |  |  |  |  |  |  |  |  |  |
| O=C(O)c1ccc(NCCCc2cccc(Cl)c2)cc1 | 29% | 48% |  | 64% | 55% | 82% |  | 85% |  |  |  |  |  |  | 90% |  |
| CCCCCCCCCCCCCCCCCCCNc1ccc(C(=O)[O-])cc1.[Na+] |  | 99% | 98% | 102% | <70% | 93% | 98% |  |  |  |  |  |  |  |  |  |

Second part, led by results:

| inhibition [1] | SMILES | serum triglycerides, percent of control (Rattus norvegicus [2]) | serum sterol, percent of control (Rattus norvegicus [3]) | Diet (Rattus norvegicus [4]) | serum triglycerides, percent of control (Rattus norvegicus [5]) | Diet (Rattus norvegicus [6]) | Diet (Rattus norvegicus [7]) | serum sterol, percent of control (Rattus norvegicus [8]) | Diet (Rattus norvegicus [9]) | Diet (Rattus norvegicus [10]) | Diet (Rattus norvegicus [11]) | Diet (Rattus norvegicus [12]) | Diet (Rattus norvegicus [13]) | Diet (Rattus norvegicus [14]) | serum sterol level, percent of control (Rattus norvegicus [15]) | Diet (Rattus norvegicus [16]) |
| --- | --- | --- | --- | --- | --- | --- | --- | --- | --- | --- | --- | --- | --- | --- | --- | --- |
| 15% | CCCCCCCCc1ccc(CNc2ccc(C(=O)O)cc2)s1 | 70% | <72% | 82% | 70% | 85% | <76% |  |  |  |  |  |  |  |  |  |
| 22% | O=C(O)c1ccc(NCCCCCCc2ccc(Cl)cc2)cc1 | 65% |  |  | 43% | 81% | 78% | 82% | 61% |  |  |  |  |  |  |  |
| < 72% | CCOC(=O)c1ccc(NCCCCCCCCCCCn2ccnc2)cc1 | 92% | 89% | 78% | <57% | 89% | 100% |  |  |  |  |  |  |  |  |  |
| 8% | CCCCCCCCCCCCCCCCNc1ccc(C(=O)OCC)cc1 |  | 98% |  | <69% |  |  |  |  | <70% | 109% | 103% | <54% |  |  |  |
| 26% | CCOC(=O)c1ccc(NC(=O)CCc2ccc(OC)cc2)cc1 |  |  |  |  | 80% |  | 98% | 98% |  |  |  |  | 89% | 85% | 105% |
| 19% | CCCCCCCCCCCc1nc(CNc2ccc(C(=O)O)cc2)c[nH]1.Cl | <71% | 100% | 79% | <70% | 99% | 93% |  |  |  |  |  |  |  |  |  |
| < 71% | C=C(CCCCCCCCCC)CCCCCNc1ccc(C(=O)O)cc1 | <64% | <53% | <65% | <30% | <81% | <85% |  |  |  |  |  |  |  |  |  |
| < 34% | CCCCCCCCCCCCCCCCNc1cccc(C(=O)O)c1 |  | 93% |  | 81% |  |  |  |  | 98% | 100% | 100% | 92% |  |  |  |
| < 34% | CCCCCCCCCCCCCCCCCNc1ccc(C(=O)O)cc1 |  | 87% |  | <57% |  |  |  |  | 80% | <87% | <86% | 77% |  |  |  |
| < 53% | O=C(O)c1ccc(NCCCCCCCCCC/C=C/c2cccs2)cc1 | <59% | <73% | 69% | <41% | <84% | <83% |  |  |  |  |  |  |  |  |  |
| < 35% | CCCCCCCCCCOc1ccc(CNc2ccc(C(=O)O)cc2)cc1 |  | <82% |  | <37% |  |  |  |  | <54% | 97% | <90% | <51% |  |  |  |
| < 56% | CCCCCCCCCCCCCCCNc1ccc(C(=O)O)cc1 |  | <79% |  | <60% |  |  |  |  | 72% | 90% | 86% | 80% |  |  |  |
| 22% | Cl.O=C(O)c1ccc(NCCCCCCCCCCCn2ccnc2)cc1 | <48% | 113% | 74% | <47% | 95% | 99% |  |  |  |  |  |  |  |  |  |
| < 19% | CCCCCCCCCCc1ccc(CNc2ccc(C(=O)OCC)cc2)cc1 |  | 99% |  | 94% |  |  |  |  | 82% | 90% | 95% | <69% |  |  |  |
| < 32% | CCCCCCCCc1ccc(CNc2ccc(C(=O)OCC)cc2)s1 | <59% | 82% | 100% | <61% | 97% | 90% |  |  |  |  |  |  |  |  |  |
| < 24% | CCCCCCCCNc1ccc(C(=O)O)cc1 |  | 90% |  | <67% |  |  |  |  | 91% | 101% | 97% | 88% |  |  |  |
| < 40% | CCCCCCCCCC/C=C/CCCNc1ccc(C(=O)OCC)cc1 |  | <86% |  | 83% |  |  |  |  | 90% | <86% | 94% | 77% |  |  |  |
